Measurements taken from ChEMBL document CHEMBL3272012, “5-(Tetradecyloxy)-2-furancarboxylic acid and related hypolipidemic fatty acid-like alkyloxyarylcarboxylic acids” (J Med Chem, 1977).

Assays:
Rattus norvegicus [1] = assay: Hypolipidemic activity in Wistar rat assessed as reduction in plasma cholesterol level at 439 umol/kg/day administered through diet for 4 days; type: functional; details: 96 h
Summary of the method: (§1)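 Young male Wistar rats, 170-190 g initial weight, groups of six, given compound mixed thoroughly into Purina Lab Chow ad libitum for 4 or 10 days as stated. Daily dose calculated from food consumption and body weight. Bled by cardiac puncture at end of treatment; plasma cholesterol measured by automated procedure. Expressed as percent reduction versus simultaneous untreated control group; Student's t test.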

Rattus norvegicus [2] = assay: Hypolipidemic activity in Wistar rat assessed as reduction in plasma cholesterol level at 419 umol/kg/day administered through diet for 10 days; type: functional; details: 240 h; summary of the method: as §1
Rattus norvegicus [3] = assay: Hypolipidemic activity in Wistar rat assessed as reduction in plasma cholesterol level at 417 umol/kg/day administered through diet for 10 days; type: functional; details: 240 h
Summary of the method: (§2)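 Young male Wistar rats, 170-190 g at start, in groups of six, given compound mixed into Purina Lab Chow ad libitum for 4 or 10 days as stated. Daily dose was calculated from food consumption and body weight. Plasma was taken by cardiac puncture at the end and cholesterol measured by automated procedure. Results are % reduction versus a concurrent untreated control group, with Student's t test.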

Rattus norvegicus [4] = assay: Hypolipidemic activity in Wistar rat assessed as reduction in plasma triglyceride level at 439 umol/kg/day administered through diet for 4 days; type: functional; details: 96 h
Summary of the method: (§3)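 Young male Wistar rats (initial weight 170-190 g), groups of six, fed compound mixed into Purina Lab Chow ad libitum for 4 or 10 days; daily dose calculated from food consumption and body weight. Bled by cardiac puncture; plasma cholesterol and triglycerides by automated procedures; percent reduction versus simultaneous untreated controls, Student's t test.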

Rattus norvegicus [5] = assay: Hypolipidemic activity in Wistar rat assessed as reduction in plasma triglyceride level at 419 umol/kg/day administered through diet for 10 days; type: functional; details: 240 h; summary of the method: as §3
Rattus norvegicus [6] = assay: Hypolipidemic activity in Wistar rat assessed as reduction in plasma triglyceride level at 417 umol/kg/day administered through diet for 10 days; type: functional; details: 240 h
Rattus norvegicus [7] = assay: Increase in cholesterol level in Wistar rat liver at 439 umol/kg/day administered through diet for 4 days; type: ADME, organism-based; details: in vivo, po, 96 h
Rattus norvegicus [8] = assay: Increase in cholesterol level in Wistar rat liver at 419 umol/kg/day administered through diet for 10 days; type: ADME, organism-based; details: in vivo, po, 240 h
Summary of the method: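 Male Wistar rats (170-190 g), six per group, given compound by admixture to lab chow ad libitum for 4 or 10 days, dose derived from food intake. Liver cholesterol determined by automated procedure, expressed as mg/g wet tissue, compared with an untreated control group by Student's t test.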

Rattus norvegicus [9] = assay: Increase in cholesterol level in Wistar rat liver at 417 umol/kg/day administered through diet for 10 days; type: ADME, organism-based; details: in vivo, po, 240 h
Rattus norvegicus [10] = assay: Increase in liver weight in Wistar rat at 439 umol/kg/day administered through diet for 4 days; type: ADME, organism-based; details: in vivo, po, 96 h
Summary of the method: (§4)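 Male Wistar rats (170-190 g initial), groups of six, dosed via diet ad libitum for 4 or 10 days, daily dose from food consumption. Liver wet weight measured, expressed as g/100 g final body weight, compared with untreated controls run simultaneously.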

Rattus norvegicus [11] = assay: Increase in liver weight in Wistar rat at 419 umol/kg/day administered through diet for 10 days; type: ADME, organism-based; details: in vivo, po, 240 h; summary of the method: as §4
Rattus norvegicus [12] = assay: Increase in liver weight in Wistar rat at 417 umol/kg/day administered through diet for 10 days; type: ADME, organism-based; details: in vivo, po, 240 h
Rattus norvegicus [13] = assay: Hypolipidemic activity in Wistar rat assessed as reduction in plasma triglyceride level at 1693 umol/kg/day administered through diet for 10 days; type: functional; details: 240 h
Summary of the method: (§5)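 Young male Wistar rats, 170-190 g initial weight, six per group, fed drug mixed thoroughly into Purina Lab Chow ad libitum for the stated days; daily dose calculated from food consumption and body weight. Bled by cardiac puncture at end; plasma cholesterol and triglycerides by automated procedures, expressed as percent reduction versus simultaneous untreated controls; Student's t test.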

Rattus norvegicus [14] = assay: Hypolipidemic activity in Wistar rat assessed as reduction in plasma triglyceride level at 766 umol/kg/day administered through diet for 10 days; type: functional; details: 240 h
Rattus norvegicus [15] = assay: Hypolipidemic activity in Wistar rat assessed as reduction in plasma triglyceride level at 304 umol/kg/day administered through diet for 10 days; type: functional; details: 240 h; summary of the method: as §5
Rattus norvegicus [16] = assay: Hypolipidemic activity in Wistar rat assessed as reduction in plasma triglyceride level at 119 umol/kg/day administered through diet for 10 days; type: functional; details: 240 h; summary of the method: as §5
Rattus norvegicus [17] = assay: Hypolipidemic activity in Wistar rat assessed as reduction in plasma cholesterol level at 1693 umol/kg/day administered through diet for 10 days; type: functional; details: 240 h; summary of the method: as §2
Rattus norvegicus [18] = assay: Hypolipidemic activity in Wistar rat assessed as reduction in plasma cholesterol level at 766 umol/kg/day administered through diet for 10 days; type: functional; details: 240 h; summary of the method: as §3
Rattus norvegicus [19] = assay: Hypolipidemic activity in Wistar rat assessed as reduction in plasma cholesterol level at 304 umol/kg/day administered through diet for 10 days; type: functional; details: 240 h; summary of the method: as §2
Rattus norvegicus [20] = assay: Hypolipidemic activity in Wistar rat assessed as reduction in plasma cholesterol level at 119 umol/kg/day administered through diet for 10 days; type: functional; details: 240 h; summary of the method: as §2
Rattus norvegicus [21] = assay: Increase in liver weight in Wistar rat at 1693 umol/kg/day administered through diet for 10 days; type: ADME, organism-based; details: in vivo, po, 240 h
Rattus norvegicus [22] = assay: Increase in liver weight in Wistar rat at 766 umol/kg/day administered through diet for 10 days; type: ADME, organism-based; details: in vivo, po, 240 h
Rattus norvegicus [23] = assay: Increase in liver weight in Wistar rat at 304 umol/kg/day administered through diet for 10 days; type: ADME, organism-based; details: in vivo, po, 240 h
Rattus norvegicus [24] = assay: Increase in liver weight in Wistar rat at 119 umol/kg/day administered through diet for 10 days; type: ADME, organism-based; details: in vivo, po, 240 h
Rattus norvegicus [25] = assay: Inhibition of cholesterol biosynthesis in Ad Lib fed Wistar rat liver assessed as sodium [1-14C]acetate incorporation at 261 mg/kg/day administered through diet for 7 days measured 1 hr after labeled acetate challenge by liquid scintillation spectrometry (reference value: 12.7 +/- 2.6 x 10^-3 dpm); type: functional
Rattus norvegicus [26] = assay: Inhibition of cholesterol biosynthesis in meal fed Wistar rat liver assessed as sodium [1-14C]acetate incorporation at 188 mg/kg/day administered through diet for 7 days measured 1 hr after labeled acetate challenge by liquid scintillation spectrometry (reference value: 41.3 +/- 3.2 x 10^-3 dpm); type: functional
Rattus norvegicus [27] = assay: Inhibition of fatty acid biosynthesis in Ad Lib fed Wistar rat liver assessed as sodium [1-14C]acetate incorporation at 261 mg/kg/day administered through diet for 7 days measured 1 hr after labeled acetate challenge by liquid scintillation spectrometry (reference value: 27.2 +/- 4.8 x 10^-3 dpm); type: functional
Rattus norvegicus [28] = assay: Inhibition of fatty acid biosynthesis in meal fed Wistar rat liver assessed as sodium [1-14C]acetate incorporation at 188 mg/kg/day administered through diet for 7 days measured 1 hr after labeled acetate challenge by liquid scintillation spectrometry (reference value: 182 +/- 22 x 10^-3 dpm); type: functional
Rattus norvegicus [29] = assay: Hypolipidemic activity in Wistar rat assessed as reduction in plasma cholesterol level at 319 umol/kg/day administered through diet for 4 days; type: functional; details: 96 h; summary of the method: as §2
Rattus norvegicus [30] = assay: Hypolipidemic activity in Wistar rat assessed as reduction in plasma triglyceride level at 319 umol/kg/day administered through diet for 4 days; type: functional; details: 96 h; summary of the method: as §5
Rattus norvegicus [31] = assay: Increase in cholesterol level in Wistar rat liver at 319 umol/kg/day administered through diet for 4 days; type: ADME, organism-based; details: in vivo, po, 96 h
Rattus norvegicus [32] = assay: Increase in liver weight in Wistar rat at 319 umol/kg/day administered through diet for 4 days; type: ADME, organism-based; details: in vivo, po, 96 h

With `CCCCCCCCCCCCCCCOc1ccc(C(=O)OC)cc1` the inhibition in vivo at 439 µmol/kg (Rattus norvegicus [1]) was 19%, the inhibition in vivo at 419 µmol/kg (Rattus norvegicus [2]) was 20% and the inhibition in vivo at 417 µmol/kg (Rattus norvegicus [3]) was 37%. The inhibition in vivo at 439 µmol/kg (Rattus norvegicus [4]) was 46%, the inhibition in vivo at 419 µmol/kg (Rattus norvegicus [5]) was 57% and the inhibition in vivo at 417 µmol/kg (Rattus norvegicus [6]) was 73%. It also gave an Activity (Rattus norvegicus [7]) of 9%, an Activity (Rattus norvegicus [8]) of 2% and an Activity (Rattus norvegicus [9]) of 9%. For the same compound, the Activity (Rattus norvegicus [10]) was 7%, the Activity (Rattus norvegicus [11]) was 15% and the Activity (Rattus norvegicus [12]) was 0%.
`CCOC(=O)C(C)(C)Oc1ccc(Cl)cc1` [CLOFIBRATE] showed an inhibition in vivo at 1693 µmol/kg (Rattus norvegicus [13]) of 78%, an inhibition in vivo at 766 µmol/kg (Rattus norvegicus [14]) of 66% and an inhibition in vivo at 304 µmol/kg (Rattus norvegicus [15]) of 48%. It also gave an inhibition in vivo at 119 µmol/kg (Rattus norvegicus [16]) of 30%, an inhibition in vivo at 1693 µmol/kg (Rattus norvegicus [17]) of 41% and an inhibition in vivo at 766 µmol/kg (Rattus norvegicus [18]) of 36%. The inhibition in vivo at 304 µmol/kg (Rattus norvegicus [19]) was 18%, the inhibition in vivo at 119 µmol/kg (Rattus norvegicus [20]) was 9% and the Activity (Rattus norvegicus [21]) was 50%. It also gave an Activity (Rattus norvegicus [22]) of 22%, an Activity (Rattus norvegicus [23]) of 2% and an Activity (Rattus norvegicus [24]) of 0%. The Activity (Rattus norvegicus [25]) was 4100 dpm, the Activity (Rattus norvegicus [26]) was 43300 dpm and the Activity (Rattus norvegicus [27]) was 50000 dpm. For the same compound, the Activity (Rattus norvegicus [28]) was 205000 dpm.
`CCCCCCCCCCCCCOc1ccc(C(=O)O)o1` was tested, and the inhibition in vivo at 319 µmol/kg (Rattus norvegicus [29]) was 31%, the inhibition in vivo at 319 µmol/kg (Rattus norvegicus [30]) was 6% and the Activity (Rattus norvegicus [31]) was 3%. For the same compound, the Activity (Rattus norvegicus [32]) was 15%.
